Measured values as given in PMC7867784 (Translational Lung Cancer Research, 2021).

Tested on: Japanese patients with RET-rearranged NSCLC
Assay: ALL-RET phase 1/2 trial: safety
Type: in vivo, human
Outline: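 Adverse events were graded by NCI CTCAE v4.0, with causal relation to treatment recorded separately. Dose finding used a 3+3 de-escalation design with 3–6 patients per cohort. DLT was evaluated over the first 21-day cycle and defined as grade ≥4 thrombopenia, grade ≥3 febrile neutropenia, grade ≥4 neutropenia lasting ≥4 days, or grade ≥3 non-hematologic toxicity, with specified exceptions. Follow-up ran until January 2019.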

[1] = 600 mg BID (N=6), dose limiting toxicity
[2] = Japanese patients with RET-rearranged NSCLC

## CCc1cc2c(cc1N1CCC(N3CCOCC3)CC1)C(C)(C)c1[nH]c3cc(C#N)ccc3c1C2=O [alectinib]
450 mg BID
  grade 4 AEs: no grade 4 AEs were observed
450 mg BID (N=28)
  Aspartate aminotransferase increase, any grade, number (total): 9
  Aspartate aminotransferase increase, any grade, number [causally related]: 7
  Aspartate aminotransferase increase, any grade, percent (total): 32.1%
  Aspartate aminotransferase increase, any grade, percent [causally related]: 25.0%
  Aspartate aminotransferase increase, grade 1–2, number (total): 9
  Aspartate aminotransferase increase, grade 1–2, number [causally related]: 7
  Aspartate aminotransferase increase, grade 3, number: 0
  Aspartate aminotransferase increase, grade 4, number: 0
  Bilirubin increase, any grade, number (total): 6 [6]
  Bilirubin increase, any grade, number [causally related]: 6 [6]
  Bilirubin increase, any grade, percent: 21.4%
  Bilirubin increase, grade 1–2, number (total): 5 [5]
  Bilirubin increase, grade 1–2, number [causally related]: 5 [5]
  Bilirubin increase, grade 3, number (total): 1 [1]
  Bilirubin increase, grade 3, number [causally related]: 1 [1]
  Bilirubin increase, grade 4, number: 0
  Constipation, any grade, number [causally related]: 12
  Constipation, any grade, percent (total): 57.1%
  Constipation, any grade, percent [causally related]: 42.9%
  Constipation, grade 1–2, number (total): 16
  Constipation, grade 1–2, number [causally related]: 12
  Constipation, grade 3, number: 0
  Constipation, grade 4, number: 0
  Creatine phosphokinase increase, any grade, number (total): 13 [13]
  Creatine phosphokinase increase, any grade, number [causally related]: 13 [13]
  Creatine phosphokinase increase, any grade, percent: 46.4%
  Creatine phosphokinase increase, grade 1–2, number (total): 12 [12]
  Creatine phosphokinase increase, grade 1–2, number [causally related]: 12 [12]
  Creatine phosphokinase increase, grade 3, number (total): 1 [1]
  Creatine phosphokinase increase, grade 3, number [causally related]: 1 [1]
  Creatine phosphokinase increase, grade 4, number: 0
  Creatinine increase, any grade, number (total): 8 [8]
  Creatinine increase, any grade, number [causally related]: 8 [8]
  Creatinine increase, any grade, percent: 28.6%
  Creatinine increase, grade 1–2, number (total): 8 [8]
  Creatinine increase, grade 1–2, number [causally related]: 8 [8]
  Creatinine increase, grade 3, number: 0
  Creatinine increase, grade 4, number: 0
  Diarrhea, any grade, number (total): 3
  Diarrhea, any grade, number [causally related]: 2
  Diarrhea, any grade, percent (total): 10.7%
  Diarrhea, any grade, percent [causally related]: 7.1%
  Diarrhea, grade 1–2, number (total): 2 [2]
  Diarrhea, grade 1–2, number [causally related]: 2 [2]
  Diarrhea, grade 3, number (total): 1
  Diarrhea, grade 3, number [causally related]: 0
  Diarrhea, grade 4, number: 0
  Hyponatraemia, any grade, number (total): 1 [1]
  Hyponatraemia, any grade, number [causally related]: 1 [1]
  Hyponatraemia, any grade, percent: 3.6%
  Hyponatraemia, grade 1–2, number: 0
  Hyponatraemia, grade 3, number (total): 1 [1]
  Hyponatraemia, grade 3, number [causally related]: 1 [1]
  Hyponatraemia, grade 4, number: 0
  Neutropenia, any grade, number (total): 1 [1]
  Neutropenia, any grade, number [causally related]: 1 [1]
  Neutropenia, any grade, percent: 3.6%
  Neutropenia, grade 1–2, number: 0
  Neutropenia, grade 3, number (total): 1 [1]
  Neutropenia, grade 3, number [causally related]: 1 [1]
  Neutropenia, grade 4, number: 0
  Pneumonitis, any grade, percent (total): 3.6%
  Pneumonitis, any grade, percent [causally related]: 0.0%
  Pneumonitis, grade 1–2, number: 0
  Pneumonitis, grade 3, number (total): 1 [1]
  Pneumonitis, grade 3, number [causally related]: 1 [1]
  Pneumonitis, grade 4, number: 0
450 mg BID (N=28; phase 1 N=3, phase 2 N=25)
  Constipation, any grade, number (total): 16
450 mg BID, 28 patients
  dose reduction due to toxicity: no patients required a dose reduction
450 mg BID, out of 28 patients
  patients whose treatment was discontinued due to pneumonitis: 1
600 mg BID (N=6)
  Alkaline phosphatase increase, any grade, number (total): 2 [2]
  Alkaline phosphatase increase, any grade, number [causally related]: 2 [2]
  Alkaline phosphatase increase, any grade, percent: 33.3%
  Alkaline phosphatase increase, grade 1–2, number (total): 1[1]
  Alkaline phosphatase increase, grade 1–2, number [causally related]: 1[1]
  Alkaline phosphatase increase, grade 3, number (total): 1[1]
  Alkaline phosphatase increase, grade 3, number [causally related]: 1[1]
  Alkaline phosphatase increase, grade 4, number: 0
  Cholangitis, any grade, number (total): 1 [1]
  Cholangitis, any grade, number [causally related]: 1 [1]
  Cholangitis, any grade, percent: 16.7%
  Cholangitis, grade 1–2, number: 0
  Cholangitis, grade 3, number (total): 1 [1]
  Cholangitis, grade 3, number [causally related]: 1 [1]
  Cholangitis, grade 4, number: 0
  Constipation, any grade, number (total): 4 [4]
  Constipation, any grade, number [causally related]: 4 [4]
  Constipation, any grade, percent: 66.7%
  Constipation, grade 1–2, number (total): 4 [4]
  Constipation, grade 1–2, number [causally related]: 4 [4]
  Constipation, grade 3, number: 0
  Constipation, grade 4, number: 0
  Creatine phosphokinase increase, any grade, number (total): 2 [2]
  Creatine phosphokinase increase, any grade, number [causally related]: 2 [2]
  Creatine phosphokinase increase, any grade, percent: 33.3%
  Creatine phosphokinase increase, grade 1–2, number (total): 1[1]
  Creatine phosphokinase increase, grade 1–2, number [causally related]: 1[1]
  Creatine phosphokinase increase, grade 4, number: 0
  Creatinine increase, any grade, number (total): 2 [2]
  Creatinine increase, any grade, number [causally related]: 2 [2]
  Creatinine increase, any grade, percent: 33.3%
  Creatinine increase, grade 1–2, number (total): 2[2]
  Creatinine increase, grade 1–2, number [causally related]: 2[2]
  Creatinine increase, grade 3, number: 0
  Creatinine increase, grade 4, number: 0
  Dysgeusia, any grade, number (total): 2 [2]
  Dysgeusia, any grade, number [causally related]: 2 [2]
  Dysgeusia, any grade, percent: 33.3%
  Dysgeusia, grade 1–2, number (total): 2 [2]
  Dysgeusia, grade 1–2, number [causally related]: 2 [2]
  Dysgeusia, grade 3, number: 0
  Dysgeusia, grade 4, number: 0
  Erythema multiforme, any grade, number (total): 1 [1]
  Erythema multiforme, any grade, number [causally related]: 1 [1]
  Erythema multiforme, any grade, percent: 16.7%
  Erythema multiforme, grade 1–2, number: 0
  Erythema multiforme, grade 4, number: 0
  Hepatic function abnormal, any grade, number (total): 2 [2]
  Hepatic function abnormal, any grade, number [causally related]: 2 [2]
  Hepatic function abnormal, any grade, percent: 33.3%
  Hepatic function abnormal, grade 1–2, number (total): 1 [1]
  Hepatic function abnormal, grade 1–2, number [causally related]: 1 [1]
  Hepatic function abnormal, grade 4, number: 0
  Lymphocyte decrease, any grade, number (total): 1 [1]
  Lymphocyte decrease, any grade, number [causally related]: 1 [1]
  Lymphocyte decrease, any grade, percent: 16.7%
  Lymphocyte decrease, grade 1–2, number: 0
  Lymphocyte decrease, grade 3, number: 0
  Lymphocyte decrease, grade 4, number (total): 1 [1]
  Lymphocyte decrease, grade 4, number [causally related]: 1 [1]
  Myalgia, any grade, number (total): 3 [3]
  Myalgia, any grade, number [causally related]: 3 [3]
  Myalgia, any grade, percent: 50.0%
  Myalgia, grade 1–2, number (total): 3 [3]
  Myalgia, grade 1–2, number [causally related]: 3 [3]
  Myalgia, grade 3, number: 0
  Myalgia, grade 4, number: 0
  Oedema peripheral, any grade, number (total): 2 [2]
  Oedema peripheral, any grade, number [causally related]: 2 [2]
  Oedema peripheral, any grade, percent: 33.3%
  Oedema peripheral, grade 1–2, number (total): 2 [2]
  Oedema peripheral, grade 1–2, number [causally related]: 2 [2]
  Oedema peripheral, grade 3, number: 0
  Oedema peripheral, grade 4, number: 0
  Rash, any grade, number (total): 1 [1]
  Rash, any grade, number [causally related]: 1 [1]
  Rash, any grade, percent: 16.7%
  Rash, grade 1–2, number: 0
  Rash, grade 4, number: 0
  Thromboembolic event, any grade, number (total): 1 [1]
  Thromboembolic event, any grade, number [causally related]: 1 [1]
  Thromboembolic event, any grade, percent: 16.7%
  Thromboembolic event, grade 1–2, number: 0
  Thromboembolic event, grade 4, number: 0
[1]
  Creatine phosphokinase increase, grade 3, number (total): 1[1]*
  Creatine phosphokinase increase, grade 3, number [causally related]: 1[1]*
  Erythema multiforme, grade 3, number (total): 1 [1]*
  Erythema multiforme, grade 3, number [causally related]: 1 [1]*
  Hepatic function abnormal, grade 3, number (total): 1 [1]*
  Hepatic function abnormal, grade 3, number [causally related]: 1 [1]*
  Rash, grade 3, number (total): 1 [1]*
  Rash, grade 3, number [causally related]: 1 [1]*
  Thromboembolic event, grade 3, number (total): 1 [1]*
  Thromboembolic event, grade 3, number [causally related]: 1 [1]*
600 mg BID, out of 6 patients
  patients whose treatment was discontinued due to DLTs: 2
[2]
  MTD (maximum tolerated dose): 450 mg BID
  recommended dose (RD) for phase 2: 450 mg BID
Cohort 1, 600 mg BID
  DLTs observed in case S1-3: grade 3 rash and hepatic function abnormal
  DLTs observed in case S1-4: grade 3 erythema multiforme and thromboembolic event
Phase 1 cohort 1, 600 mg BID, 6 patients
  number of dose-limiting toxicities (DLTs): 5
Phase 1 cohort 1, 600 mg BID, of 6 patients
  patients with DLTs: 3
Phase 1 cohort 2, 450 mg BID, 3 patients
  DLTs: no DLTs
Phase 2, 450 mg BID
  grade 3 adverse events including pneumonitis: 4%
